Calls of active or inactive are those of the source. The rule behind the calls is not given here.
Key:
[1] = target: T1, Tyrosine-protein kinase JAK3 (Homo sapiens, UniProt P52333); experiment: Inhibition of recombinant JAK3
T1 sequence (P52333 whole entry): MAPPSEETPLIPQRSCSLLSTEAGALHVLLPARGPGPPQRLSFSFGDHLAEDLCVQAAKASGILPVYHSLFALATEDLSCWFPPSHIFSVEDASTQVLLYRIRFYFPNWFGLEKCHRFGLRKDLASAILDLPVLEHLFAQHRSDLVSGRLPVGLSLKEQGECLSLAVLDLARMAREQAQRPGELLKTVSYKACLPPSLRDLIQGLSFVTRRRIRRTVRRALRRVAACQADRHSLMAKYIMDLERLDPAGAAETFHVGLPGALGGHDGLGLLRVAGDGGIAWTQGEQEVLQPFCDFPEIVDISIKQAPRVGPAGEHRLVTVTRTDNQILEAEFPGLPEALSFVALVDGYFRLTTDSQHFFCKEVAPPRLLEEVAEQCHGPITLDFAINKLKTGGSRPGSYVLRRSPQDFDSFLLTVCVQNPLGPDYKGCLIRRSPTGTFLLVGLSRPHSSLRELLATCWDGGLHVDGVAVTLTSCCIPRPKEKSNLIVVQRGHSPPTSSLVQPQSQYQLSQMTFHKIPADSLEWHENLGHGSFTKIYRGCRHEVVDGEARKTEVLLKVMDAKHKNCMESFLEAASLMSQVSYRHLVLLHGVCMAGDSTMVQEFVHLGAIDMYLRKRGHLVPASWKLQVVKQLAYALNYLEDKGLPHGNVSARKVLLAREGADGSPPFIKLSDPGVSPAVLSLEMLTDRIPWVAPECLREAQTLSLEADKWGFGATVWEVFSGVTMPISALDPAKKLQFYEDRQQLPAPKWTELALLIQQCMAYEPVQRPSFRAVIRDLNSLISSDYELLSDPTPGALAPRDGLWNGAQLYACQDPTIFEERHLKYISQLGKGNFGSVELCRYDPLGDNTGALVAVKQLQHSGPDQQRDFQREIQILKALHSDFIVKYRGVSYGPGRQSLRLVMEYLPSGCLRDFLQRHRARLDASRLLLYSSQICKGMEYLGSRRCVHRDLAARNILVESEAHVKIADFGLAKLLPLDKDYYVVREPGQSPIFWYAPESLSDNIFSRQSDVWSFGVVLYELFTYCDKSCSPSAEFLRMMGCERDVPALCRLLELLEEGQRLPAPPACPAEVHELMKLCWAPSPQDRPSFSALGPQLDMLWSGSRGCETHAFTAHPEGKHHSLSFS

[2] = target: ALK tyrosine kinase receptor (Homo sapiens, UniProt Q9UM73); experiment: Inhibition of ALK
[3] = target: Mast/stem cell growth factor receptor Kit (Homo sapiens, UniProt P10721); experiment: Inhibition of cKit
[4] = target: T2, Mitogen-activated protein kinase kinase kinase kinase 2 (Homo sapiens, UniProt Q12851); experiment: Inhibition of GCK
T2 sequence (Q12851 whole entry): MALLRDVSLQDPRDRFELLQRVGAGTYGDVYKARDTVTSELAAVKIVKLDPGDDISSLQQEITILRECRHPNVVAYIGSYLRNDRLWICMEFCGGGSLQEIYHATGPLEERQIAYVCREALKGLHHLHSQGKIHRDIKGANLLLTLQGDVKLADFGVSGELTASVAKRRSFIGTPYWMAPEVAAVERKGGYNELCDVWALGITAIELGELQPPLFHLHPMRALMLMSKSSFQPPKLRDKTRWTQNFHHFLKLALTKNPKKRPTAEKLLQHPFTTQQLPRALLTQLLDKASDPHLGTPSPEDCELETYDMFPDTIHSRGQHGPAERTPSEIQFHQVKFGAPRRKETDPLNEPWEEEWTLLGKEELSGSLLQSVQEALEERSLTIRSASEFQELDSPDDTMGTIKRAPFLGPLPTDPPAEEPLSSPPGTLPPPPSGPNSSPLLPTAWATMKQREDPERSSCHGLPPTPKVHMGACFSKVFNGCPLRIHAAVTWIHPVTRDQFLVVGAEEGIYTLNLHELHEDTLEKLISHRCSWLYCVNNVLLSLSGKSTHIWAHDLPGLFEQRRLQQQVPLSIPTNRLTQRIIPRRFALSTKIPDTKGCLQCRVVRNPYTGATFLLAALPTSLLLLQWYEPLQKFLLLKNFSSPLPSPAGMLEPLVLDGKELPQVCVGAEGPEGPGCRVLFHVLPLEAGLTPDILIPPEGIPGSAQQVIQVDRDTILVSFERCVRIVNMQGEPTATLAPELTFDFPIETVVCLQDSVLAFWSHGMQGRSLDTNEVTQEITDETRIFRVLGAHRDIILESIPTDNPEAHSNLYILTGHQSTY

[5] = Cmax in Sprague-Dawley rat at 1.8 mg/kg, iv by LC/MS/MS method; format: ADME, organism-based; parameters: dose 1.8 mg/kg, route intravenous; conditions: in vivo
In short: (§1)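 Male Charles River Sprague-Dawley rats and Fox Chase SCID (CB-17) mice, dosed iv or po. Plasma drug concentrations measured by a specific LC/MS/MS method. Pharmacokinetic parameters are reported as mean values.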

[6] = AUC (0 to infinity) in Sprague-Dawley rat at 1.8 mg/kg, iv by LC/MS/MS method; format: ADME, organism-based; parameters: time infinity, dose 1.8 mg/kg, route intravenous; conditions: plasma; in short: as §1
[7] = Half life in Sprague-Dawley rat at 1.8 mg/kg, iv by LC/MS/MS method; format: ADME, organism-based; parameters: dose 1.8 mg/kg, route intravenous; conditions: in vivo; in short: as §1
[8] = Clearance in Sprague-Dawley rat at 1.8 mg/kg, iv by LC/MS/MS method; format: ADME, organism-based; parameters: dose 1.8 mg/kg, route intravenous; conditions: in vivo; in short: as §1
[9] = Volume of distribution at steady state in Sprague-Dawley rat at 1.8 mg/kg, iv by LC/MS/MS method; format: ADME, organism-based; parameters: dose 1.8 mg/kg, route intravenous; conditions: in vivo, read-out: Vdss; in short: as §1
[10] = Cmax in Sprague-Dawley rat at 10 mg/kg, po by LC/MS/MS method; format: ADME, organism-based; parameters: dose 10 mg/kg, route oral; conditions: in vivo; in short: as §1
[11] = Tmax in Sprague-Dawley rat at 10 mg/kg, po by LC/MS/MS method; format: ADME, organism-based; parameters: dose 10 mg/kg, route oral; conditions: in vivo; in short: as §1
[12] = AUC (0 to infinity) in Sprague-Dawley rat at 10 mg/kg, po by LC/MS/MS method; format: ADME, organism-based; parameters: time infinity, dose 10 mg/kg, route oral; conditions: plasma; in short: as §1
[13] = Half life in Sprague-Dawley rat at 10 mg/kg, po by LC/MS/MS method; format: ADME, organism-based; parameters: dose 10 mg/kg, route oral; conditions: in vivo; in short: as §1
[14] = Oral bioavailability in Sprague-Dawley rat at 10 mg/kg by LC/MS/MS method; format: ADME, organism-based; conditions: in vivo; in short: as §1
[15] = Cmax in CB17 mouse at 9 mg/kg, iv by LC/MS/MS method; format: ADME, organism-based; parameters: dose 9 mg/kg, route intravenous; conditions: in vivo; in short: as §1
[16] = AUC (0 to infinity) in CB17 mouse at 9 mg/kg, iv by LC/MS/MS method; format: ADME, organism-based; parameters: time infinity, dose 9 mg/kg, route intravenous; conditions: plasma; in short: as §1
[17] = Half life in CB17 mouse at 9 mg/kg, iv by LC/MS/MS method; format: ADME, organism-based; parameters: dose 9 mg/kg, route intravenous; conditions: in vivo; in short: as §1
[18] = Clearance in CB17 mouse at 9 mg/kg, iv by LC/MS/MS method; format: ADME, organism-based; parameters: dose 9 mg/kg, route intravenous; conditions: in vivo; in short: as §1
[19] = Volume of distribution at steady state in CB17 mouse at 9 mg/kg, iv by LC/MS/MS method; format: ADME, organism-based; parameters: dose 9 mg/kg, route intravenous; conditions: in vivo, read-out: Vdss; in short: as §1
[20] = Cmax in CB17 mouse at 10 mg/kg, po by LC/MS/MS method; format: ADME, organism-based; parameters: dose 10 mg/kg, route oral; conditions: in vivo; in short: as §1
[21] = Tmax in CB17 mouse at 10 mg/kg, po by LC/MS/MS method; format: ADME, organism-based; parameters: dose 10 mg/kg, route oral; conditions: in vivo; in short: as §1
[22] = AUC (0 to infinity) in CB17 mouse at 10 mg/kg, po by LC/MS/MS method; format: ADME, organism-based; parameters: time infinity, dose 10 mg/kg, route oral; conditions: plasma; in short: as §1
[23] = Half life in CB17 mouse at 10 mg/kg, po by LC/MS/MS method; format: ADME, organism-based; parameters: dose 10 mg/kg, route oral; conditions: in vivo; in short: as §1
[24] = Oral bioavailability life in CB17 mouse at 10 mg/kg by LC/MS/MS method; format: ADME, organism-based; conditions: in vivo; in short: as §1
Mus musculus = experiment: Improvement in survival of BALB/c mouse xenografted with JAK2 V617F mutant harboring mouse Ba/F3 cells assessed as survival days at 15 mg/kg, po bid for 32 days; format: functional, BaF3
In short: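 BALB/c mice (n = 12/group) received one million mJAK2-Ba/F3 cells (murine Ba/F3 carrying mutant V617F JAK2) intravenously. Treatment started 1 week after implantation. Dosing was 15 mg/kg by oral gavage twice daily as a suspension in 5% methylcellulose, with a vehicle-only control group. Dosing continued until day 32 or moribundity. Survival was shown as Kaplan-Meier plots, and unrelated cage deaths were censored.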

[25] = target: T1, Tyrosine-protein kinase JAK3; experiment: Inhibition of JAK3 in […] assessed as inhibition of IL2-induced STAT5 phosphorylation by flow cytometry; format: cell-based
BaF3 = experiment: Antitumor activity against JAK2 V617F mutant harboring mouse sBA/F3 cells xenografted in BALB/c mouse assessed as reduced splenomegaly at 15 mg/kg, po bid for 32 days; format: functional, organism-based; parameters: dose 15 mg/kg
In short: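 Leukemia induced in BALB/c mice (n = 12/group) by iv injection of 1 million mJAK2(V617F)-Ba/F3 cells. Dosing began 1 week after implantation: 15 mg/kg oral gavage b.i.d. as a suspension in 5% methylcellulose, or vehicle alone, until day 32 or moribundity. Spleens were harvested and weighed after sacrifice on day 32.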

[26] = target: Tyrosine-protein kinase JAK2 (Homo sapiens, UniProt O60674); experiment: Inhibition of recombinant JAK2
Tyrosine-protein kinase JAK2, sequence (O60674 whole entry): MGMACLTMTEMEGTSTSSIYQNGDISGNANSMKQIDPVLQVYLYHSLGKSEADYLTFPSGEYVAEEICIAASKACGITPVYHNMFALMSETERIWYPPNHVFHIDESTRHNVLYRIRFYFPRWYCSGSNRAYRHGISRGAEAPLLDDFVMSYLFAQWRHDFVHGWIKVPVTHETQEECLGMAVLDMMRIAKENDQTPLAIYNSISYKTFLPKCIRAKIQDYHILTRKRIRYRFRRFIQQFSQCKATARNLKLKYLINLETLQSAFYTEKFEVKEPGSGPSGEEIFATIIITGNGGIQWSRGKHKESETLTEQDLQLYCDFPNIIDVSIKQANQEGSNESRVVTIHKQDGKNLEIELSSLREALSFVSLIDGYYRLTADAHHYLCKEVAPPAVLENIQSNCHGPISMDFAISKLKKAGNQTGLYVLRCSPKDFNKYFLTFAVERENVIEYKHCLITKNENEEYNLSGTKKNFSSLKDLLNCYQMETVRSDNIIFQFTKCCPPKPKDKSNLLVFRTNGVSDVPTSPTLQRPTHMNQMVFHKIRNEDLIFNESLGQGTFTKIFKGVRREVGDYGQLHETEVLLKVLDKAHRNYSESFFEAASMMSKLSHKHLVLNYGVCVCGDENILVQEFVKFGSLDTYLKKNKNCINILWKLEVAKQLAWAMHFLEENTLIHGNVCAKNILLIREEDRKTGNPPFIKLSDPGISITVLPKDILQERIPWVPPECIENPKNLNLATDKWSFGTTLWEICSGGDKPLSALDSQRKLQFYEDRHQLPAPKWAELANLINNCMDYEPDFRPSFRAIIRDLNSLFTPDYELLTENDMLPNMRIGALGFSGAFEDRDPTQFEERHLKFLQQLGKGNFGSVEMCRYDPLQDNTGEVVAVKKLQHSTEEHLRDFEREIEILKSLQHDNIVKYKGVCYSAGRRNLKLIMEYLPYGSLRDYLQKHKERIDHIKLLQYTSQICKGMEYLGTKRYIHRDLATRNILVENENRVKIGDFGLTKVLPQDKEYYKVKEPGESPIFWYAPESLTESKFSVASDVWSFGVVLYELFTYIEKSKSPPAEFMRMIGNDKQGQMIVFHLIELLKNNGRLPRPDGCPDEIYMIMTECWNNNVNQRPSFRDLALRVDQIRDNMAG

ALK tyrosine kinase receptor, sequence (Q9UM73 whole entry): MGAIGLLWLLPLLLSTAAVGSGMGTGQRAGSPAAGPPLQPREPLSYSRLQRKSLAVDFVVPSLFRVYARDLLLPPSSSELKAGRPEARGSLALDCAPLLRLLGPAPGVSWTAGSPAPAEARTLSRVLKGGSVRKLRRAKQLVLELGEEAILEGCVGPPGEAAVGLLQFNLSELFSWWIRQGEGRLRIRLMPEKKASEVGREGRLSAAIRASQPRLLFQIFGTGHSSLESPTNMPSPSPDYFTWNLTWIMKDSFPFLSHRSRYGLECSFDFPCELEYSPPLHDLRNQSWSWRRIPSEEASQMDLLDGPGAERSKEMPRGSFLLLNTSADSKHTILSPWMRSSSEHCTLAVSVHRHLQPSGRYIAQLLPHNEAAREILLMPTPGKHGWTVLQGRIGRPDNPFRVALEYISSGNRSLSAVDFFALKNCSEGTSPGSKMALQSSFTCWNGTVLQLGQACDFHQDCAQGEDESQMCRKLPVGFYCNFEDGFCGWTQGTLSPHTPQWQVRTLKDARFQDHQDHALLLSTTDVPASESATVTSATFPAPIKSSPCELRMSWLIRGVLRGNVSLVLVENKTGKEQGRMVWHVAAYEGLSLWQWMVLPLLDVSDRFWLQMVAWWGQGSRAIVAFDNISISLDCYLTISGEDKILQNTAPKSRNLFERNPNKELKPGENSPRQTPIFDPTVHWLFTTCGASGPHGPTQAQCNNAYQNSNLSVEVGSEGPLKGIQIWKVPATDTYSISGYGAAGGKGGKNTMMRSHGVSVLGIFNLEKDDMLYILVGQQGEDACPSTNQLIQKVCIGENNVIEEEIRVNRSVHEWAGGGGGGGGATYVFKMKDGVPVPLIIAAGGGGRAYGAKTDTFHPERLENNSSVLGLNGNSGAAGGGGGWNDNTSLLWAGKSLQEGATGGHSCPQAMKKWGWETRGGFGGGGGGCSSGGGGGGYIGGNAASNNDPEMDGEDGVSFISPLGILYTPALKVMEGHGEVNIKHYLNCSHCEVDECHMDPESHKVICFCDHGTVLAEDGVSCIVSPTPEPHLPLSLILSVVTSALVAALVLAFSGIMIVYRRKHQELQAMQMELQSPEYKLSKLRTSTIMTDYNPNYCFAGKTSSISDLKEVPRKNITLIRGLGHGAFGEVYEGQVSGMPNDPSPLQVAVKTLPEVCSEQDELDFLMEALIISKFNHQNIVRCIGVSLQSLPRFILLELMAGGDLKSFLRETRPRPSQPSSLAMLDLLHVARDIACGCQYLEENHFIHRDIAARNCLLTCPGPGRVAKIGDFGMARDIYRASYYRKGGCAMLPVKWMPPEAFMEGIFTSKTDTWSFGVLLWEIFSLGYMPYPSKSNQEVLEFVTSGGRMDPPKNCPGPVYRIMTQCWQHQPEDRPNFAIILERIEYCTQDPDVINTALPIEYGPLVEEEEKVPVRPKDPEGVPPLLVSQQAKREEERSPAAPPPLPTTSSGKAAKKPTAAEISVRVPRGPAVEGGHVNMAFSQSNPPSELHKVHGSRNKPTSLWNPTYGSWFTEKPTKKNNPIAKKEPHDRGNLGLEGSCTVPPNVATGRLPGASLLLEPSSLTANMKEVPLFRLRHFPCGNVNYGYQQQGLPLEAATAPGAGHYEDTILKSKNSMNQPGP
Mast/stem cell growth factor receptor Kit, sequence (P10721 whole entry): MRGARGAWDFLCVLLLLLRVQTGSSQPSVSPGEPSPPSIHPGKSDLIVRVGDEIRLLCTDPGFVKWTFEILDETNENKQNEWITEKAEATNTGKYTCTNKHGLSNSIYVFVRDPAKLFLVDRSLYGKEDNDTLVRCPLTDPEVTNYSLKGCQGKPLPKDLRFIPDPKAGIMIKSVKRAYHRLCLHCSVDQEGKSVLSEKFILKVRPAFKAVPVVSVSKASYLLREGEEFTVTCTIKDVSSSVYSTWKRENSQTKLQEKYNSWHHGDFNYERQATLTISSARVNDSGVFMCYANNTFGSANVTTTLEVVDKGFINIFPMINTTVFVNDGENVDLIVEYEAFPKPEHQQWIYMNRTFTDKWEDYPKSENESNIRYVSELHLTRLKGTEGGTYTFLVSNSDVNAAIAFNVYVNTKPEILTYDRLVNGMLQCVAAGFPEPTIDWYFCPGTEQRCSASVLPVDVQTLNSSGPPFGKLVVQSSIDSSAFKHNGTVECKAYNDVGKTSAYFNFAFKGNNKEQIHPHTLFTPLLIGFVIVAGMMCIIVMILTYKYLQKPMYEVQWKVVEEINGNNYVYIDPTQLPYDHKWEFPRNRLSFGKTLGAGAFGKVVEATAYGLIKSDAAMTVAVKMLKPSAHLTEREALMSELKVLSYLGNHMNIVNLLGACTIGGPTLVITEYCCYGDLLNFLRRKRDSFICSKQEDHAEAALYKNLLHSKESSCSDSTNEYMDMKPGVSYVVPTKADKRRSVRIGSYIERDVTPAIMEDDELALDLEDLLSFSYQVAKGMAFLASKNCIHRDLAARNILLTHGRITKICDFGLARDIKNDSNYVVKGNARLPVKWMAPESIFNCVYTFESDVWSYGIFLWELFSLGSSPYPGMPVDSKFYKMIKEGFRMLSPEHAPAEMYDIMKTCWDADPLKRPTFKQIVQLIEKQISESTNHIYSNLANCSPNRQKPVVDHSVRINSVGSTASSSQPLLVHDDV

O=C1Nc2ccccc2-c2ccnc3[nH]cc(c23)C1c1ccc(O)cc1 (single isomer, unassigned; atropisomer 2)
Ki [1]: 6 nM

O=C1Nc2ccccc2-c2ccnc3[nH]cc(c23)C1c1ccc(O)cc1 (stereo not given) [listing 1 of 2 here]
Ki [2]: 17 nM | Ki [3]: 190 nM | IC50 [4]: 340 nM | Cmax [5]: 700 ng/mL | AUC(0-inf) [6]: 1260 ng·h/mL | half-life [7]: 3.4 h | clearance [8]: 23.8 mL/min/kg | Vd [9]: 5.7 L/kg | Cmax [10]: 1080 ng/mL | Tmax [11]: 3 h | AUC(0-inf) [12]: 7700 ng·h/mL | half-life [13]: 3.6 h | bioavailability [14]: 100% | Cmax [15]: 7300 ng/mL | AUC(0-inf) [16]: 12500 ng·h/mL | half-life [17]: 2.7 h | clearance [18]: 12.1 mL/min/kg | Vd [19]: 2.3 L/kg | Cmax [20]: 1000 ng/mL | Tmax [21]: 2 h | AUC(0-inf) [22]: 8300 ng·h/mL | half-life [23]: 3.2 h | bioavailability [24]: 66.1% | Survival (Mus musculus): 32 days

O=C1Nc2ccccc2-c2ccnc3[nH]cc(c23)C1c1ccc(O)cc1 (single isomer, unassigned; atropisomer 1)
Ki [1]: 5.5 nM | IC50 [25]: 1530 nM

O=C1Nc2ccccc2-c2ccnc3[nH]cc(c23)C1c1ccc(O)cc1 (stereo not given) [listing 2 of 2 here]
Activity (BaF3): Active

c1ccc(-c2ncnc3[nH]ccc23)cc1
Ki [26]: 480 nM

Clc1cnc2[nH]cc(-c3ccccc3)c2c1
Ki [26]: 260 nM

Source: ChEMBL document CHEMBL1154754, “Janus kinase 2 inhibitors. Synthesis and characterization of a novel polycyclic azaindole” (J Med Chem, 2009)
